Results collected from several papers.
Protocols differ between the studies behind these lines.
GLP1R: Glucagon-like peptide 1 receptor (GLP1R, Homo sapiens, UniProt P43220)
DRD3: D(3) dopamine receptor (DRD3, Homo sapiens, UniProt P35462)
MDM4: Protein Mdm4 (MDM4, Homo sapiens, UniProt O15151)

Structure (SMILES) | target | test | conditions | endpoint | result
Nc1c(S(=O)(=O)O)cc(Nc2ccc(Nc3nc(Cl)nc(Nc4cccc(S(=O)(=O)O)c4)n3)c(S(=O)(=O)O)c2)c2c1C(=O)c1ccccc1C2=O | Pantothenate kinase 3 (PANK3, Homo sapiens, UniProt Q9H999) | enzyme activity, inhibitor, ATP luminescence |  | IC50 | 1300 nM
CC[C@H](C)[C@H](NC(=O)[C@H](CC(=O)O)NC(=O)[C@H](CC(N)=O)NC(=O)[C@@H](NC(=O)[C@H](Cc1ccccc1)NC(=O)[C@H](CO)NC(=O)CNC(=O)[C@H](CC(=O)O)NC(=O)[C@H](C)NC(=O)[C@@H](N)Cc1c[nH]cn1)[C@@H](C)O)C(=O)N[C@@H](CC(N)=O)C(=O)N[C@@H](CCCCN)C(=O)N[C@H](C(=O)N[C@@H](CC(C)C)C(=O)N[C@@H](CC(=O)O)C(=O)N[C@H](C(=O)N[C@H](C(=O)N[C@@H](C)C(=O)N[C@@H](C)C(=O)N[C@@H](CCC(N)=O)C(=O)N[C@@H](CCC(=O)O)C(=O)N[C@@H](Cc1ccccc1)C(=O)N[C@@H](CC(C)C)C(=O)N[C@@H](CC(=O)O)C(=O)N[C@@H](Cc1c[nH]c2ccccc12)C(=O)N[C@H](C(=O)N[C@H](C(=O)N[C@@H](CC(N)=O)C(=O)N[C@H](C(=O)N[C@@H](CCC(N)=O)C(=O)N[C@H](C(=O)N[C@H](C(=O)N[C@@H](CCC(=O)O)C(=O)O)[C@@H](C)O)C(C)C)[C@@H](C)O)[C@@H](C)CC)C(C)C)[C@@H](C)CC)[C@@H](C)CC)C(C)C | GLP1R | reporter gene, agonist, luciferase |  | EC50 | 29.9 nM
O=C(Nc1cccc(-c2ccn3c(CC4CC4)nnc3c2C(F)(F)F)c1)c1ccc(S(=O)(=O)F)cc1 | Metabotropic glutamate receptor 5 (GRM5, Homo sapiens, UniProt P41594) | calcium signal, agonist |  | EC50 | > 50100 nM
CC(C)[C@H](NC(=O)[C@@H]1CSSC(C)(C)[C@H](NC(=O)[C@@H](N)CC(=O)O)C(=O)N[C@@H](Cc2ccccc2)C(=O)N[C@H](Cc2c[nH]c3ccccc23)C(=O)N[C@@H](CCCN)C(=O)N[C@@H](Cc2ccc(N)cc2)C(=O)N1)C(=O)O | Urotensin-2 receptor (UTS2R, Homo sapiens, UniProt Q9UKP6) | ligand displacement, radioligand | cell membranes | Ki | 2.69 nM
CC(C)[C@@H](Nc1nc(Cl)nc2c1ncn2[C@H]1[C@H](O)[C@H](O)[C@]2(CN)C[C@H]12)C1CC1 | DRD3 | ligand displacement, radioligand |  | Ki | 3470 nM
CC[C@H](C)[C@H](NC(=O)[C@H](Cc1ccccc1)NC(=O)[C@H](CCC(=O)O)NC(=O)[C@H](CCCCN)NC(=O)[C@H](C)NC(=O)[C@H](C)NC(=O)[C@H](CCC(N)=O)NC(=O)CNC(=O)[C@H](CCC(=O)O)NC(=O)[C@H](CC(C)C)NC(=O)[C@H](Cc1ccc(O)cc1)NC(=O)[C@H](CO)NC(=O)[C@@H](NC(=O)[C@@H](NC(=O)[C@H](CC(=O)O)NC(=O)[C@H](CO)NC(=O)[C@@H](NC(=O)[C@H](Cc1ccc(O)cc1)NC(=O)[C@@H](NC(=O)CNC(=O)[C@H](CCC(=O)O)NC(=O)[C@H](C)NC(=O)[C@@H](N)Cc1c[nH]cn1)[C@@H](C)O)[C@@H](C)O)[C@@H](C)CC)[C@@H](C)O)C(=O)N[C@@H](C)C(=O)N[C@@H](Cc1c[nH]c2ccccc12)C(=O)N[C@@H](CC(C)C)C(=O)N[C@H](C(=O)N[C@@H](CC(N)=O)C(=O)NCC(=O)N[C@@H](CCCNC(=N)N)C(=O)NCC(=O)O)C(C)C | GLP1R | reporter gene, agonist, luciferase |  | EC50 | 0.863 nM
CC(C)[C@@H]1NC(=O)[C@H](CO)NC(=O)[C@H](CO)NC(=O)[C@H](CO)N(C)C(=O)[C@H](CC(=O)O)NC(=O)[C@H](CO)NC(=O)[C@H](Cc2ccccc2)NC(=O)CSC[C@@H](C(=O)NCC(N)=O)NC(=O)[C@H](CC(N)=O)NC(=O)[C@H](CCCNC(=N)N)NC(=O)[C@H](Cc2ccc(-c3ccccc3)cc2)NC(=O)[C@H](Cc2ccc(-c3ccccc3)cc2)NC(=O)[C@H](CC(N)=O)NC(=O)[C@@H]2CCCN2C1=O | MDM4 | ligand displacement, TR-FRET |  | IC50 | 835 nM
C[C@H](N)Cn1ncc2ccc3c(c21)CCCO3 | 5-hydroxytryptamine receptor 2C (Rattus norvegicus, UniProt P08909) | calcium signal, agonist |  | EC50 | 15.7 nM
CC(C)C[C@H](NC(=O)[C@H](Cc1c[nH]c2ccccc12)NC(=O)[C@H](C)NC(=O)[C@@H](NC(=O)[C@H](Cc1ccccc1)NC(=O)[C@H](CO)NC(=O)[C@H](CCC(N)=O)NC(=O)[C@H](C)NC(=O)[C@H](C)NC(=O)[C@H](CCC(N)=O)NC(=O)[C@H](CC(=O)O)NC(=O)[C@H](CCC(N)=O)NC(=O)[C@H](CC(C)C)NC(=O)[C@H](Cc1ccc(O)cc1)NC(=O)[C@H](CO)NC(=O)[C@H](CO)NC(=O)[C@@H](NC(=O)[C@H](CC(=O)O)NC(=O)[C@H](CO)NC(=O)[C@@H](NC(=O)[C@H](Cc1ccc(O)cc1)NC(=O)[C@@H](NC(=O)CNC(=O)[C@H](CCC(=O)O)NC(=O)[C@H](C)NC(=O)[C@@H](N)Cc1c[nH]cn1)[C@@H](C)O)[C@@H](C)O)C(C)C)C(C)C)C(=O)N[C@@H](CCCCN)C(=O)N[C@@H](CO)C(=O)NCC(=O)N[C@@H](CCC(N)=O)C(=O)N1CCC[C@H]1C(=O)O | GLP1R | reporter gene, agonist, luciferase |  | EC50 | 29.5 nM
CCCCNNC(=O)c1ccc(Br)cc1 | Histone deacetylase 5 (HDAC5, Homo sapiens, UniProt Q9UQL6) | enzyme activity, inhibitor, fluorescence |  | IC50 | > 100000 nM
O=C(O[C@@H]1Cc2c(O)cc(O)cc2O[C@@H]1c1cc(O)c(O)c(O)c1)c1cc(O)c(O)c(O)c1 | Maltase-glucoamylase (Homo sapiens, UniProt O43451) | enzyme activity, inhibitor |  | Ki | 5930 nM
C[C@H]1COCCN1c1nc(NCc2cccnc2C(F)(F)F)c2cccnc2n1 | A-type voltage-gated potassium channel KCND3 (KCND3, Homo sapiens, UniProt Q9UK17) | ion current, inhibitor |  | IC50 | > 33000 nM
COc1cc(N)c(Cl)cc1C(=O)NC1CCN(CCCOc2ccc(F)cc2)CC1OC (stereo not drawn) | DRD3 | ligand displacement, radioligand |  | IC50 | 6320 nM
CC(C)[C@@H]1NC(=O)[C@H](CO)NC(=O)[C@H](CO)NC(=O)[C@H](CO)N(C)C(=O)[C@H](CC(=O)O)NC(=O)[C@H](CO)NC(=O)[C@H](Cc2ccccc2)NC(=O)CSC[C@@H](C(=O)NCC(N)=O)NC(=O)[C@H](CC(N)=O)NC(=O)[C@H](CCCNC(=N)N)NC(=O)[C@H](C)NC(=O)[C@H](Cc2ccc(-c3ccccc3)cc2)NC(=O)[C@H](CC(N)=O)NC(=O)[C@@H]2CCCN2C1=O | MDM4 | ligand displacement, TR-FRET |  | Ki | > 8880 nM
C[C@@H](NC(=O)[C@@H](N)Cc1ccc(O)cc1)C(=O)NCC(=O)N[C@@H](Cc1ccccc1)C(=O)N(C)CCC[C@@]1(c2ccc(F)cc2)OCc2cc(C#N)ccc21 | DRD3 | ligand displacement, radioligand |  | Ki | > 10000 nM
CO[C@H]1C[C@H](O[C@H]2[C@H](C)O[C@@H](O[C@@H]3/C(C)=C/C[C@@H]4C[C@@H](C[C@]5(C=C[C@H](C)[C@@H](C6CCCCC6)O5)O4)OC(=O)[C@@H]4C=C(C)[C@@H](O)[C@H]5OC/C(=C\C=C\[C@@H]3C)[C@]54O)C[C@@H]2OC)O[C@@H](C)[C@@H]1O | Nuclear receptor subfamily 1 group I member 3 (Homo sapiens, UniProt Q14994) | reporter gene, antagonist |  | IC50 | 43200 nM
CC[C@H](C)[C@H](NC(=O)[C@H](CO)NC(=O)[C@H](CC(=O)O)NC(=O)[C@H](CC(C)C)NC(=O)[C@@H](NC(=O)[C@H](CCCCN)NC(=O)[C@H](CC(N)=O)NC(=O)[C@@H](NC(=O)[C@H](CC(=O)O)NC(=O)[C@H](CO)NC(=O)[C@@H](NC(=O)[C@H](Cc1ccccc1)NC(=O)[C@H](CO)NC(=O)CNC(=O)[C@H](CC(=O)O)NC(=O)[C@@H](NC(=O)[C@@H](N)Cc1c[nH]cn1)C(C)C)[C@@H](C)O)C(C)C)C(C)C)C(=O)N[C@@H](C)C(=O)N[C@@H](C)C(=O)N[C@@H](CCCCN)C(=O)N[C@@H](CCC(=O)O)C(=O)N[C@@H](Cc1ccc(O)cc1)C(=O)N[C@@H](CC(C)C)C(=O)N[C@@H](CCC(N)=O)C(=O)N[C@@H](Cc1c[nH]c2ccccc12)C(=O)N[C@H](C(=O)N[C@@H](CCSC)C(=O)N[C@@H](CC(N)=O)C(=O)N[C@@H](CO)C(=O)N[C@@H](CCCCN)C(=O)N[C@@H](C)C(=O)N[C@@H](CO)C(=O)NCC(=O)O)C(C)C | GLP1R | reporter gene, agonist, luciferase |  | EC50 | 3.64 nM
CSCC[C@H](NC(=O)[C@H](CCC(=O)O)NC(=O)[C@@H]1CCCN1C(=O)[C@@H](NC(=O)[C@@H]1CCCN1)[C@@H](C)O)C(=O)N[C@@H](CCCNC(=N)N)C(=O)N[C@@H](CCC(=O)O)C(=O)N[C@@H](CCCCN)C(=O)N[C@@H](CC(C)C)C(=O)N[C@H]1CSSC[C@@H]2NC(=O)[C@@H](NC(=O)[C@H](CC(C)C)NC(=O)[C@@H](NC(=O)[C@H](CCC(N)=O)NC(=O)[C@H](CC(C)C)NC(=O)[C@H](CC(=O)O)NC(=O)[C@@H]3CCC(=O)N3)[C@@H](C)O)CSSC[C@H](NC(=O)CNC(=O)[C@H](CC(=O)O)NC(=O)[C@H]([C@@H](C)O)NC2=O)C(=O)N[C@@H](CO)C(=O)N[C@@H](CCSC)C(=O)N[C@@H]([C@@H](C)O)C(=O)N[C@@H](CC(=O)O)C(=O)N[C@@H](CC(C)C)C(=O)N[C@@H](CO)C(=O)N[C@@H](C)C(=O)N[C@@H](CC(C)C)C(=O)N[C@H](C(=O)O)CSSC[C@@H](C(=O)NCC(=O)NCC(=O)N2CCC[C@H]2C(=O)N[C@@H](CCCNC(=N)N)C(=O)N[C@@H](Cc2c[nH]c3ccccc23)C(=O)N[C@@H](CO)C(=O)N[C@H](C(=O)N[C@@H](CCC(=O)O)C(=O)N[C@@H](C)C(=O)O)[C@@H](C)O)NC(=O)[C@H](C(C)C)NC(=O)[C@H](CCCNC(=N)N)NC(=O)[C@H](C(C)C)NC(=O)[C@H](CC(C)C)NC(=O)[C@H](C)NC(=O)[C@H](CCCNC(=N)N)NC(=O)[C@H](C(C)C)NC(=O)[C@H](Cc2ccccc2)NC(=O)[C@H](Cc2c[nH]cn2)NC(=O)[C@H](Cc2c[nH]cn2)NC(=O)CNC1=O | Relaxin receptor 2 (RXFP2, Homo sapiens, UniProt Q8WXD0) | ligand displacement in cells |  | Ki | 0.708 nM
CC(C)NCC1CCc2cc(CO)c([N+](=O)[O-])cc2N1 (stereo not drawn) | DRD3 | ligand displacement, radioligand |  | IC50 | 7400 nM
CSc1nc(N[C@H](C(C)C)C2CC2)c2ncn([C@H]3[C@H](O)[C@H](O)[C@]4(CO)C[C@H]34)c2n1 | DRD3 | ligand displacement, radioligand |  | Ki | 2230 nM
CCCC[C@@H](NC(=O)[C@@H](N)Cc1c(C)cc(O)cc1C)C(=O)NCC(=O)N[C@@H](Cc1ccc(F)cc1)C(=O)N(C)CCC[C@@]1(c2ccc(F)cc2)OCc2cc(C#N)ccc21 | DRD3 | ligand displacement, radioligand |  | Ki | 2000 nM
